Here are results for 39 molecules from ChEMBL document CHEMBL1138335, “New N-arachidonoylserotonin analogues with potential "dual" mechanism of action against pain” (J Med Chem, 2007).

Molecules are shown by their SMILES. pIC50: −log10 of the molar value. The source made the active and inactive calls. The rule behind the calls is not given here.

Test [1] addresses T1, Fatty-acid amide hydrolase 1 (Rattus norvegicus, UniProt P97612).
T1 sequence (P97612 whole entry): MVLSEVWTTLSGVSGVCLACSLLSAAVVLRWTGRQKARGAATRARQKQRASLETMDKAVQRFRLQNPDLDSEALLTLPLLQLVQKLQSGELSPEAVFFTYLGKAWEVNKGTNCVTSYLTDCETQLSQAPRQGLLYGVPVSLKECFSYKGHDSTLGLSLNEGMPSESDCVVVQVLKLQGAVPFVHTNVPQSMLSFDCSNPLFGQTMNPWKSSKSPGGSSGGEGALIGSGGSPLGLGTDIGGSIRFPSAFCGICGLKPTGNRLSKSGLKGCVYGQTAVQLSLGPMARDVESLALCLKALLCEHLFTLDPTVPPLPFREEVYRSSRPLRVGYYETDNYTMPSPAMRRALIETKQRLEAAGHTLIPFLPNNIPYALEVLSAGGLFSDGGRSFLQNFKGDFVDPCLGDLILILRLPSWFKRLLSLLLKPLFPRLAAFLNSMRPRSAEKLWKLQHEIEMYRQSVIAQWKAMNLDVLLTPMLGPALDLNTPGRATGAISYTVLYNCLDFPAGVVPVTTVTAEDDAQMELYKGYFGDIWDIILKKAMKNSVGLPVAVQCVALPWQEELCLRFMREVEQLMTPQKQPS
Kind of test: Inhibition of rat brain FAAH assessed by measuring [14C]anandamide hydrolysis after 30 mins.

Test [2] addresses Transient receptor potential cation channel subfamily V member 1 (Homo sapiens, UniProt Q8NER1). The test can be described thus: Antagonist activity at human recombinant TRPV1 receptor expressed in HEK293 cells assessed as inhibition of capsaicin-induced intracellular calcium elevation. The class given is functional, cell-based. In short, it runs like this: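 Stably transfected HEK293 cells grown in MEM with nonessential amino acids, 10% FCS, 0.2 mM glutamine, 37 °C. Plated on poly-L-lysine a day before. Loaded 2 h at 25 °C with 4 µM Fluo-3 AM, washed, trypsinized, resuspended in Tyrode pH 7.4.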

The test system of a further test is RBL-2H3. Kind of test: Inhibition of anandamide uptake in RBL-2H3 cells upto 25 uM after 5 mins by anandamide membrane transport assay. Format: functional, cell-based. The conditions noted are these: Rattus norvegicus.
In the next test the test system is Mus musculus. Kind of test: Antinociceptive activity in ip dosed mouse assessed as inhibition of formalin-induced hyperalgesia. The class given is functional, organism-based. An outline of the steps:
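Mice given compound ip 15 min before 1.25% formalin into the dorsal hind paw (n = 8–10 per group). Doses were 0.3–5 or 1–10 mg/kg. Some groups also got AM251 or AM630 (3 mg/kg ip) or I-RTX (0.1–0.2 mg/kg ip) 5 min earlier. Lifting, licking, flinching and similar behaviour timed every 5 min for 60 min. IC50 estimated at 40 min post-formalin.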

The target in test [3] is T2, Fatty-acid amide hydrolase 1 (Rattus norvegicus) (UniProt P97612).
T2 sequence (whole entry): T1 sequence (P97612 whole entry)
The settings on record: at 50 µM.

Chain of Transient receptor potential cation channel subfamily V member 1 (Q8NER1 whole entry): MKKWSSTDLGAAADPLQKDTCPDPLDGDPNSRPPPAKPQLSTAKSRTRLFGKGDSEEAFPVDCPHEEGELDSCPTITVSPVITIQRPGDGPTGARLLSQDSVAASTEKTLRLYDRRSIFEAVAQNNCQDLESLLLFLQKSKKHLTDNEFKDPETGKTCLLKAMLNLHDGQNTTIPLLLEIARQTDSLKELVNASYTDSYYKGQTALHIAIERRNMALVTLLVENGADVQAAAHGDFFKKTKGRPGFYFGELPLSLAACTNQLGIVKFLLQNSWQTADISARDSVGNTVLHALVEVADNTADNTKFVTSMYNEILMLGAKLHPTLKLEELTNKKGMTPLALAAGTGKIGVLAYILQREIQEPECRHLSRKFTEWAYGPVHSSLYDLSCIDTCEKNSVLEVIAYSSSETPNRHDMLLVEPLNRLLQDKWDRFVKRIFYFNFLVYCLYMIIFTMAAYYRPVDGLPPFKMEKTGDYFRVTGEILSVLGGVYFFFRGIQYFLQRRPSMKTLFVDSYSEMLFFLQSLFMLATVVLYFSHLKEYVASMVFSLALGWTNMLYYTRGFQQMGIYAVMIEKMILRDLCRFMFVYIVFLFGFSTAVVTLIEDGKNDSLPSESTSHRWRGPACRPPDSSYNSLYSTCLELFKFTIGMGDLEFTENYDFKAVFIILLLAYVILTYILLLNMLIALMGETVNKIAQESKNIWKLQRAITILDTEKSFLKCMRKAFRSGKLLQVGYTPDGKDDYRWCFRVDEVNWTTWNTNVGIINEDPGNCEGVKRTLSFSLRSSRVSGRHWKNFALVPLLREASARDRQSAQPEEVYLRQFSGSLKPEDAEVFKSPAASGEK

As for `CC/C=C\C/C=C\C/C=C\CCCCCCCCOC(=O)NCCc1c[nH]c2ccc(O)cc12`, the pIC50 in test [1] was under 4.30; in test [2], under 5.00.
On the same counts, the results for `CCCCC/C=C\C/C=C\C/C=C\CCCCC(=O)NCCc1c[nH]c2ccc(O)cc12` are 5.00 and 6.02.
As to `CCCCCCCCCCC(=O)NCCc1c[nH]c2ccc(O)cc12`, the pIC50 in test [1] was under 4.30; in test [2] it was 6.12.
In the case of `O=C(NCCc1c[nH]c2ccc(O)cc12)Oc1ccc(OCc2ccccc2)cc1`, the pIC50 in test [1] is 5.93; in test [2], under 5.00. In addition, the result in the test on RBL-2H3 was inactive.
On to `CCCCC/C=C\C/C=C\C/C=C\C/C=C\CCCCOC(=O)NCCc1c[nH]c2ccc(O)cc12`, for which the pIC50 is under 4.30 in test [1] and 5.55 in test [2].
Turning to `CCCCCCCCCCCC(=O)NCCc1c[nH]c2ccc(O)cc12`, the pIC50 is under 4.30 in test [1] and 6.13 in test [2].
As for `CCCCCc1cccc(NC(=O)NCCc2c[nH]c3ccc(O)cc23)c1`, the figures for the pIC50 in test [1] and in test [2] were under 4.30 and 5.58, respectively.
On to `CC(C)(C)c1ccc(OC(=O)NCCc2c[nH]c3ccc(O)cc23)cc1`, for which the pIC50 in test [1] was under 5.00; in test [2] it was 5.28.
On the same counts, the results for `CCCCC/C=C\C/C=C\CCCCCCCCOC(=O)NCCc1c[nH]c2ccc(O)cc12` are under 4.30 and under 5.00.
The corresponding values for `CCCCCCCC/C=C\CCCCCCCC(=O)NCCc1c[nH]c2ccc(O)cc12` are under 4.30 and 5.59.
Consider `O=C(Cc1cccc(-c2ccccc2)c1)NCCc1c[nH]c2ccc(O)cc12`, for which the pIC50 in test [1] was under 4.30; in test [2], 6.37. For the same molecule, the IC50 in the test with Mus musculus was 5 mg/kg.
As to `CCCCCc1ccc2ccc(CCCC(=O)NCCc3c[nH]c4ccc(O)cc34)cc2c1`, the pIC50 was 4.30 in test [1] and under 5.00 in test [2].
Regarding `CCCCC/C=C\C/C=C\C/C=C\CCCCCOC(=O)NCCc1c[nH]c2ccc(O)cc12`, the pIC50 in test [1] is under 4.30; in test [2] it was under 5.00.
`CCCCC/C=C\C/C=C\C/C=C\C/C=C\CCCC(=O)NCCc1c[nH]c2ccc(O)cc12`: the pIC50 in test [1] is 5.10; in test [2] it was 6.57. In addition, the IC50 in the test with Mus musculus worked out at 0.5 mg/kg.
Regarding `O=C(NCCc1c[nH]c2ccc(O)cc12)Oc1cccc(C(F)(F)F)c1`, the pIC50 in test [1] is 5.66; in test [2], under 5.00.
The corresponding values for `CC(C)(C)c1cccc(OC(=O)NCCc2c[nH]c3ccc(O)cc23)c1` are 5.43 and under 5.00.
As for `O=C(NCCc1c[nH]c2ccc(O)cc12)Nc1cccc(-c2ccccc2)c1`, the pIC50 in test [1] is under 4.30; in test [2], 6.14.
Turning to `O=C(NCCc1c[nH]c2ccc(O)cc12)Oc1cccc(-c2ccccc2)c1`, the pIC50 in test [1] is 6.30; in test [2] it was under 5.00. Moreover, in the test with RBL-2H3, the outcome was inactive. The IC50 with Mus musculus worked out at 4 mg/kg.
In the case of `O=C(NCCc1ccc(Cl)cc1)NCCc1c[nH]c2ccc(O)cc12`, the pIC50 in test [1] is under 4.30; in test [2], under 5.00.
The corresponding values for `O=C(NCCc1c[nH]c2ccc(O)cc12)Oc1ccc(C(F)(F)F)cc1` are 5.19 and under 5.00.
`C=C(C)[C@]12C[C@@H](C)[C@@]34O[C@](Cc5ccccc5)(O[C@@H]1[C@@H]3C=C(COC(=O)Cc1cc(I)c(O)c(OC)c1)C[C@]1(O)C(=O)C(C)=C[C@@H]41)O2` displayed an inhibition in test [3] of under 10%.
For the molecule `CCCCC/C=C\C/C=C\CCCCCCCC(=O)NCCc1c[nH]c2ccc(O)cc12`, the pIC50 in test [1] was 4.52; in test [2], 5.74.
As for `O=C(CCCCC1CCSS1)NCCc1c[nH]c2ccc(O)cc12` (racemic), the pIC50 is under 4.30 in test [1] and under 5.00 in test [2].
Turning to `O=C(NCCc1ccc(Oc2ccccc2)cc1)NCCc1c[nH]c2ccc(O)cc12`, the values for the pIC50 in test [1] and in test [2] were under 4.30 and under 5.00, respectively.
In the case of `CCCCCc1cccc(OC(=O)NCCc2c[nH]c3ccc(O)cc23)c1`, the pIC50 in test [1] was 5.44; in test [2], 5.62. Besides, in the test with RBL-2H3, the result was inactive.
On to `O=C(NCCc1c[nH]c2ccc(O)cc12)Oc1ccc(I)cc1`, for which the pIC50 in test [1] was 5.30; in test [2], under 5.00.
The corresponding values for `CC/C=C\C/C=C\C/C=C\CCCCCCCC(=O)NCCc1c[nH]c2ccc(O)cc12` are 5.00 and 6.33.
For the molecule `CCCCCc1cccc(-c2cccc(CCCC(=O)NCCc3c[nH]c4ccc(O)cc34)c2)c1`, the results for the pIC50 in test [1] and in test [2] were 4.30 and under 5.00, respectively.
The corresponding values for `CC(C)(C)c1ccc(CNC(=O)NCCc2c[nH]c3ccc(O)cc23)cc1` are 4.30 and 5.42.
The corresponding values for `O=C(CCCCCCCc1ccccc1)NCCc1c[nH]c2ccc(O)cc12` are 4.47 and 5.67.
On to `O=C(NCCc1c[nH]c2ccc(O)cc12)Oc1cccc(Cl)c1`, for which the pIC50 in test [1] was 5.72; in test [2], under 5.00.
On the same counts, the results for `O=C(CCCCCCc1ccccc1)NCCc1c[nH]c2ccc(O)cc12` are under 4.30 and 5.04.
Take `O=C(NCCc1ccccc1)NCCc1c[nH]c2ccc(O)cc12`: the pIC50 was under 4.30 in test [1] and under 5.00 in test [2].
On the same counts, the results for `O=C(NCCc1c[nH]c2ccc(O)cc12)Oc1ccc(Cl)cc1` are 5.17 and under 5.00.
The corresponding values for `O=C(NCCc1ccc(-c2ccccc2)cc1)NCCc1c[nH]c2ccc(O)cc12` are under 4.30 and under 5.00.
As to `CCCCCc1cccc(CC(=O)NCCc2c[nH]c3ccc(O)cc23)c1`, the figures for the pIC50 in test [1] and in test [2] were under 4.30 and 6.62, respectively.
On to `O=C(NCCc1c[nH]c2ccc(O)cc12)Oc1ccc2ccccc2c1`, for which the pIC50 in test [1] was 5.00; in test [2], under 5.00. Moreover, in the test with RBL-2H3, the result was inactive.
Turning to `O=C(NCCc1c[nH]c2ccc(O)cc12)Oc1cccc(I)c1`, the pIC50 was 5.74 in test [1] and under 5.00 in test [2].
On to `O=C(CCCCCCCCc1ccccc1)NCCc1c[nH]c2ccc(O)cc12`, for which the pIC50 in test [1] is 4.52; in test [2], 6.17.
